The subject of series [1] is Plasmodium falciparum. The series can be described thus: Antiplasmodial activity against bloodstream form of Plasmodium falciparum NF54 […] assessed as reduction in [3H]-hypoxanthine incorporation pretreated for 48 hrs followed by [3H]-hypoxanthine addition measured after 24 hrs by liquid scintillation counting method. In kind it is functional, organism-based.

Series [2] concerns L6. The series can be described thus: Cytotoxicity against rat L6 cells assessed as reduction in cell viability incubated for 70 hrs by resazurin dye based fluorescence assay. The settings on record: L6, 70 h. The procedure, abridged:
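Uses cultured L-6 rat skeletal myoblasts with an Alamar Blue viability read-out, run per an earlier protocol. The IC50 is the mean of at least two independent experiments, with individual values within a factor of two.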

The subject of series [3] is Leishmania donovani. The series can be described thus: Antileishmanial activity against Leishmania donovani MHOM/ET/67/L82 amastigotes measured after 70 hrs by resazurin dye based fluorometric analysis. In kind it is functional, organism-based. The settings on record: MHOM/ET/67/L82, 70 h.
For series [4], the system named is Trypanosoma cruzi. Briefly: Antitrypanosomal activity against Trypanosoma cruzi Tulahuen C4 strain amastigotes infected in rat L6 cells measured after 96 hrs by inverted microscopy analysis. The format is functional, organism-based. The following applies: Tulahuen C4, L6, 96 h.
Series [5] has as its system Trypanosoma brucei rhodesiense. Briefly: Antitrypanosomal activity against bloodstream form of Trypanosoma brucei rhodesiense STIB900 incubated for 70 hrs by resazurin dye-based fluorometric analysis. The settings on record: STIB900, 70 h. In kind it is functional, organism-based. In general terms: Alamar Blue is a resazurin reagent that responds to reducing activity.

Series [6] in a line: Selectivity index, ratio of IC50 for cytotoxicity against rat L6 cells to IC50 for antitrypanosomal activity against Trypanosoma cruzi Tulahuen C4 strain amastigotes infected in rat L6 cell. The settings on record: read-out: Ratio IC50. The format is toxicity, cell-based. The procedure, abridged:
(§1)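 Each index is the L6-cell IC50 divided by the IC50 for the given parasite. Each IC50 is the mean of at least two independent experiments, agreeing within a factor of two.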

Series [7] can be described thus: Selectivity index, ratio of IC50 for cytotoxicity against rat L6 cells to IC50 for antitrypanosomal activity against bloodstream form of Trypanosoma brucei rhodesiense STIB900. In kind it is toxicity, cell-based. The settings on record: read-out: Ratio IC50. The method in brief:
as §1

Series [8] can be described thus: Selectivity index, ratio of IC50 for cytotoxicity against rat L6 cells to IC50 for antiplasmodial activity against bloodstream form of Plasmodium falciparum NF54. The format is toxicity, cell-based. The following applies: read-out: Ratio IC50. The procedure, abridged: as §1
Series [9] is described as follows: Selectivity index, ratio of IC50 for cytotoxicity against rat L6 cells to IC50 for antileishmanial activity against Leishmania donovani MHOM/ET/67/L82 amastigotes. In kind it is toxicity, cell-based. The following applies: read-out: Ratio IC50. The procedure, abridged:
as §1

Among the data in ChEMBL document CHEMBL4837232, “Synthesis, in vitro antiprotozoal activity, molecular docking and molecular dynamics studies of some new monocationic guanidinobenzimidazoles” (Eur J Med Chem, 2021) are IC50 and selectivity ratio values, retold here.

≈ marks a conversion by molar mass, not a printed value.

Consider `N=C(N)Nc1ccc2[nH]c(-c3cc(-c4ccc(Cl)cc4)on3)nc2c1`, for which the IC50 (in general, the concentration that gives 50% inhibition) in series [1] is 1.14 µg/mL (≈ 3.23 µM); in series [2], 46.8 µg/mL (≈ 133 µM); in [3], 7.7 µg/mL (≈ 21.8 µM); in [4], 21.7 µg/mL (≈ 61.5 µM); in series [5], 5.62 µg/mL (≈ 15.9 µM).

`N=C(N)Nc1ccc2[nH]c(-c3ccc(Oc4ccccc4)cc3)nc2c1`: the IC50 was 1.87 µg/mL (≈ 5.45 µM) in series [1]; 51.6 µg/mL (≈ 150 µM) in [2]; over 100 µg/mL in series [3]; 49.5 µg/mL (≈ 144 µM) in series [4]; 16.1 µg/mL (≈ 46.9 µM) in series [5].

`N=C(N)Nc1ccc2[nH]c(-c3ccc(OCc4ccccc4)cc3)nc2c1`: the IC50 is 0.226 µg/mL (≈ 0.632 µM) in [1]; 43.2 µg/mL (≈ 121 µM) in series [2]; over 100 µg/mL in series [3]; 38 µg/mL (≈ 106 µM) in [4]; 13.6 µg/mL (≈ 38.1 µM) in series [5].

As for `COc1ccc(Oc2ccc(-c3nc4cc(NC(=N)N)ccc4[nH]3)cc2)cc1OC`, the IC50 is 0.052 µg/mL (≈ 0.129 µM) in [1]; over 100 µg/mL in series [2]; 58 µg/mL (≈ 144 µM) in series [3]; 58.6 µg/mL (≈ 145 µM) in series [4]; 12.5 µg/mL (≈ 31 µM) in series [5]. Moreover, the selectivity ratio in series [6] was over 2; in [7] it was over 8; in [8], over 1920; in [9], over 2.

In the case of `COc1ccc(-c2nc3cc(NC(=N)N)ccc3[nH]2)cc1OC`, the half-inhibitory concentration (IC50) is 0.153 µg/mL (≈ 0.491 µM) in series [1]; 78 µg/mL (≈ 251 µM) in series [2]; 97.8 µg/mL (≈ 314 µM) in [3]; over 100 µg/mL in series [4]; 23.8 µg/mL (≈ 76.4 µM) in [5].

For `N=C(N)Nc1ccc2[nH]c(-c3ccc(C(=O)O)cc3)nc2c1`, the IC50 is 37.2 µg/mL (≈ 126 µM) in series [1]; over 100 µg/mL in series [2]; over 100 µg/mL in [3]; 59.1 µg/mL (≈ 200 µM) in series [4]; 72.1 µg/mL (≈ 244 µM) in series [5].

As to `N=C(N)Nc1ccc2[nH]c(-c3ccccc3)nc2c1`, the IC50 in [1] is 4.07 µg/mL (≈ 16.2 µM); in series [2], over 100 µg/mL; in [3] it was over 100 µg/mL; in [4], 61.2 µg/mL (≈ 244 µM); in series [5], 11.6 µg/mL (≈ 46.2 µM).

Consider `Cc1ncsc1-c1nc2cc(NC(=N)N)ccc2[nH]1`, for which the IC50 in series [1] turned out to be 3.03 µg/mL (≈ 11.1 µM); in series [2] it was 93 µg/mL (≈ 341 µM); in series [3] it was 46.8 µg/mL (≈ 172 µM); in series [4] it was 64 µg/mL (≈ 235 µM); in [5], 17.3 µg/mL (≈ 63.5 µM).

For the compound `N=C(N)Nc1ccc2[nH]c(-c3ccc4c(c3)Cc3ccccc3-4)nc2c1`, the IC50 in series [1] was found to be 0.168 µg/mL (≈ 0.495 µM); in [2], 43.6 µg/mL (≈ 128 µM); in series [3], 40.3 µg/mL (≈ 119 µM); in series [4], 34.3 µg/mL (≈ 101 µM); in [5], 6.03 µg/mL (≈ 17.8 µM).

As to `N=C(N)Nc1ccc2[nH]c(-c3ccc(-c4ccccc4)cc3)nc2c1`, the IC50 in [1] stood at 0.018 µg/mL (≈ 0.055 µM); in series [2], 46.2 µg/mL (≈ 141 µM); in series [3], 52.5 µg/mL (≈ 161 µM); in series [4], 54.3 µg/mL (≈ 166 µM); in [5], 21.5 µg/mL (≈ 65.7 µM). Besides, the selectivity ratio came to 0.8 in series [6], 2 in [7], 2360 in series [8] and 0.8 in [9].

With `Cc1ccc(-c2nc3cc(NC(=N)N)ccc3[nH]2)c(C)c1`, the IC50 in [1] was 6.26 µg/mL (≈ 22.4 µM); in [2] it was 97.8 µg/mL (≈ 350 µM); in [3], over 100 µg/mL; in series [4], over 100 µg/mL; in series [5] it was 40.8 µg/mL (≈ 146 µM).

Take `N=C(N)Nc1ccc2[nH]c(-c3ccc(-c4ccccc4)s3)nc2c1`: the IC50 in series [1] is 0.279 µg/mL (≈ 0.837 µM); in series [2], 48.4 µg/mL (≈ 145 µM); in series [3], 44 µg/mL (≈ 132 µM); in [4], 36.5 µg/mL (≈ 109 µM); in [5] it was 16 µg/mL (≈ 48 µM).

Regarding `N=C(N)Nc1ccc2[nH]c(-c3ccc4c(c3)OCCO4)nc2c1`, the IC50 stood at 0.82 µg/mL (≈ 2.65 µM) in [1]; 73.5 µg/mL (≈ 238 µM) in series [2]; 56.2 µg/mL (≈ 182 µM) in [3]; 75.1 µg/mL (≈ 243 µM) in series [4]; 10.1 µg/mL (≈ 32.7 µM) in series [5].

Consider `N=C(N)Nc1ccc2[nH]c(-c3cccc4ccccc34)nc2c1`, for which the IC50 in [1] was 1.41 µg/mL (≈ 4.68 µM); in [2], 48.9 µg/mL (≈ 162 µM); in [3], over 100 µg/mL; in series [4] it was 63.6 µg/mL (≈ 211 µM); in series [5], 11.8 µg/mL (≈ 39.2 µM).

For `N=C(N)Nc1ccc2[nH]c(-c3ccc(Cl)cc3)nc2c1`, the IC50 in series [1] amounted to 1.89 µg/mL (≈ 6.61 µM); in series [2], 71.1 µg/mL (≈ 249 µM); in series [3], 64.5 µg/mL (≈ 226 µM); in [4], 90.5 µg/mL (≈ 317 µM); in series [5], 29.5 µg/mL (≈ 103 µM).

With `N=C(N)Nc1ccc2[nH]c(-c3ccc(F)c(F)c3)nc2c1`, the IC50 in [1] is 2.67 µg/mL (≈ 9.29 µM); in series [2] it was over 100 µg/mL; in series [3], over 100 µg/mL; in series [4] it was 67 µg/mL (≈ 233 µM); in series [5], 6.04 µg/mL (≈ 21 µM).

Consider `N=C(N)Nc1ccc2[nH]c(-c3cccc4cnccc34)nc2c1`, for which the IC50 in series [1] amounted to 2.72 µg/mL (≈ 9 µM); in series [2], 44.6 µg/mL (≈ 148 µM); in series [3] it was 46.3 µg/mL (≈ 153 µM); in series [4] it was 8.57 µg/mL (≈ 28.3 µM); in series [5], 3.8 µg/mL (≈ 12.6 µM).

With `N=C(N)Nc1ccc2[nH]c(-c3csc4ccccc34)nc2c1`, the IC50 in series [1] is 0.57 µg/mL (≈ 1.85 µM); in series [2] it was 40 µg/mL (≈ 130 µM); in series [3] it was 58.6 µg/mL (≈ 191 µM); in series [4], 53.1 µg/mL (≈ 173 µM); in series [5], 12.1 µg/mL (≈ 39.4 µM).

Regarding `N=C(N)Nc1ccc2[nH]c(-c3ccc(-c4cccs4)s3)nc2c1`, the IC50 in series [1] stood at 0.19 µg/mL (≈ 0.56 µM); in series [2], 49.9 µg/mL (≈ 147 µM); in [3], 37.7 µg/mL (≈ 111 µM); in series [4] it was 46.1 µg/mL (≈ 136 µM); in series [5], 11.8 µg/mL (≈ 34.8 µM).

Turning to `N#Cc1ccc(-c2nc3cc(NC(=N)N)ccc3[nH]2)cc1`, the IC50 is 1.17 µg/mL (≈ 4.23 µM) in series [1]; over 100 µg/mL in series [2]; over 100 µg/mL in series [3]; 89.5 µg/mL (≈ 324 µM) in series [4]; 18.2 µg/mL (≈ 65.9 µM) in [5].
